Here are results for four molecules from ChEMBL document CHEMBL2157939 (J Med Chem, 2012).

Molecules are shown by their SMILES. Active and inactive are the calls of the source.

Broadly, the ED50 is the dose that gives a 50% effect, or the effect in half of the subjects. In general, Papp refers to the rate of passage across a membrane or cell layer, normalised by area and donor concentration. Broadly, the half-life is the time in which the quantity being followed falls by half. Low values mean rapid decline, high ones slow decline. Broadly, the Ki is the equilibrium dissociation constant of an inhibitor or competing ligand from its target. What is called IC50 is the concentration needed to halve the response being measured.

Data set [1] has as its system Rattus norvegicus. Put plainly: Antinociceptive activity in iv dosed Sprague-Dawley rat chronic constriction injury model assessed as paw withdrawal threshold to von Frey filament-induced pain administered as bolus injection. The class given is functional. The essentials: (§1)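 Male SD rats (160−200 g at purchase) with CCI of left sciatic nerve (four loose silk ligatures, Bennett-Xie) under isoflurane. Single iv bolus doses 0.16 to 16 μmol/kg.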

Data set [2] concerns Rattus norvegicus. Put plainly: Antinociceptive activity in po dosed Sprague-Dawley rat chronic constriction injury model assessed as reduction in Von Frey filament-induced mechanical allodynia in ipsilateral hind paw. The class given is functional.
The subject of data set [3] is Rattus norvegicus. Put plainly: Antinociceptive activity in Sprague-Dawley rat chronic constriction injury model assessed as reduction in Von Frey filament-induced mechanical allodynia in ipsilateral hind paw at 8 umol/kg, po. The class given is functional, organism-based.
Data set [4] has as its system Rattus norvegicus. Nature of the data set: Antinociceptive activity in Sprague-Dawley rat chronic constriction model assessed as reduction in Von Frey filament-induced mechanical allodynia in contralateral hind paw at 2 umol/kg, iv administered as bolus injection. The class given is functional, organism-based.
Data set [5] relates to Rattus norvegicus. Nature of the data set: Antinociceptive activity in Sprague-Dawley rat chronic constriction model assessed as reduction in Von Frey filament-induced mechanical allodynia in contralateral hind paw at 8 umol/kg, po. The class given is functional, organism-based.
The test system of data set [6] is Rattus norvegicus. Nature of the data set: Antinociceptive activity in Sprague-Dawley rat chronic constriction model assessed as reduction in Von Frey filament-induced mechanical allodynia in ipsilateral hind paw at 2 umol/kg, iv administered as bolus injection 5 mins post-naloxone coadministration. The class given is functional, organism-based. In outline: (§2)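 CCI rats (n = 6) given single sc naloxone hydrochloride 10 mg/kg or vehicle 5 min before single iv bolus of test item.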

Data set [7] in a line: Apparent permeability across human Caco2 cells at 200 uM by LC/MS analysis. The class given is ADME, cell-based. The conditions noted are these: Caco-2. The essentials:
(§3)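 Caco-2 monolayers (passages 55−75; DMEM with 10% FBS, 1% L-glutamine, 1% nonessential amino acids, 37 °C, 5% CO2) used for apparent permeability; compound quantified by LC-MS.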
In general terms: Caco-2 cells form a polarised layer with tight junctions and transporters.

Data set [8] relates to Plasma. Nature of the data set: Plasma concentration in Sprague-Dawley rat at 10 umol/kg, po from 30 to 60 mins by LC/MS analysis. The class given is ADME, organism-based. The conditions noted are these: in vivo, BLD = below limit of detection. In outline: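 Male SD rats, 280−310 g, gavaged with 500 μL of […] aqueous solution (10 μmol/kg). Tail-vein blood at 30, 60, 90 min into heparin tubes; plasma protein-precipitated with 3 volumes acetonitrile, supernatant quantified by LC-MS; n = 4.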

The test system of data set [9] is Rattus norvegicus. Put plainly: Antinociceptive activity in Sprague-Dawley rat chronic constriction injury model assessed as paw withdrawal threshold to von Frey filament-induced pain 16 umol/kg, iv administered as bolus injection measured at 15 mins. The class given is functional, organism-based. In outline: as §1
Data set [10] in a line: Half life in human plasma at 1 mg/ml by RP-HPLC analysis. The class given is ADME, cell-free.
Data set [11] deals with Caco-2. Nature of the data set: Permeability across human Caco2 cells at 200 µM by LC/MS analysis in presence of lactose. The class given is ADME, cell-based. The conditions noted are these: caco-2, 200 µM. In outline:
as §3

Data set [12] relates to Caco-2. Put plainly: Permeability across human Caco2 cells at 200 µM by LC/MS analysis in presence of galactose. The class given is ADME, cell-based. The conditions noted are these: caco-2, 200 µM. In outline: as §3
Data set [13] deals with Caco-2. Nature of the data set: Permeability across human Caco2 cells at 200 µM by LC/MS analysis in presence of glucose. The class given is ADME, cell-based. The conditions noted are these: caco-2, 200 µM. The essentials:
as §3

Data set [14] has as its target T1, Mu-type opioid receptor (Homo sapiens, UniProt P35372). Nature of the data set: Displacement of [3H]DAMGO from mu-opioid receptor expressed in CHOK1 cells after overnight incubation by scintillation proximity assay. The class given is cell-based, CHO-K1. Background: Loss of bound radioactivity is the signal in a displacement assay; it reports binding, not function.

In data set [15] the target is Delta-type opioid receptor (Homo sapiens, UniProt P41143). Put plainly: Displacement of [3H]DPDPE from delta-opioid receptor expressed in CHOK1 cells after overnight incubation by scintillation proximity assay. The class given is cell-based, CHO-K1. In outline: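 Competitive displacement of [3H]DPDPE from human DOR in membranes of stably transfected CHOK1 cells, WGA-coated SPA beads. Eight concentrations, 10 pM to 1 μM; three independent experiments in triplicate, mean ± SEM.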

The nature of data set [16]: Selectivity ratio of Ki for delta-opioid receptor to Ki for mu-opioid receptor. In outline: (§4)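 Competitive displacement scintillation proximity assay on frozen membranes from CHO-K1 cells stably expressing human MOR, DOR or KOR, with wheatgerm agglutinin-coated SPA beads. Labels: MOR [3H]DAMGO, DOR [3H]DPDPE, KOR [3H]diprenorphine. Eight compound concentrations from 10 pM to 1 μM. Three independent experiments, each in triplicate, reported as mean ± SEM. The ratio is each Ki divided by the MOR Ki.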

The nature of data set [17]: Selectivity ratio of Ki for kappa-opioid receptor to Ki for mu-opioid receptor. The essentials:
as §4

Data set [18] has as its target T1, Mu-type opioid receptor. Put plainly: Agonist activity at mu-opioid receptor in human SH-SY5Y cells assessed as inhibition of forskolin-stimulated cAMP accumulation after 30 mins by immunoassay. The class given is functional, cell-based. For orientation: cAMP levels reflect the balance of adenylyl cyclase and phosphodiesterase activity.
Data set [19] concerns Rattus norvegicus. Nature of the data set: Antinociceptive activity in Sprague-Dawley rat chronic constriction injury model assessed as paw withdrawal threshold to von Frey filament-induced pain at 5 and 16 umol/kg, iv administered as bolus injection measured at 15 mins. The class given is functional, organism-based. The essentials:
as §1

The test system of data set [20] is Rattus norvegicus. Nature of the data set: Antinociceptive activity in Sprague-Dawley rat chronic constriction injury model assessed as paw withdrawal threshold to von Frey filament-induced pain at 5 and 16 umol/kg, iv administered as bolus injection measured up to 1.5 hrs. The class given is functional, organism-based. In outline:
as §1

In data set [21] the test system is Rattus norvegicus. Put plainly: Antinociceptive activity in Sprague-Dawley rat chronic constriction injury model assessed as reduction in Von Frey filament-induced mechanical allodynia in ipsilateral hind paw at 8 and 16 umol/kg, po at 0.75 to 1 hr. The class given is functional, organism-based.
For data set [22], the system named is Rattus norvegicus. Put plainly: Antinociceptive activity in Sprague-Dawley rat chronic constriction injury model assessed as reduction in Von Frey filament-induced mechanical allodynia in ipsilateral hind paw at 8 and 16 umol/kg, po up to 2 hrs. The class given is functional, organism-based.
The subject of data set [23] is Rattus norvegicus. Put plainly: Antinociceptive activity in Sprague-Dawley rat chronic constriction model assessed as reduction in Von Frey filament-induced mechanical allodynia in contralateral hind paw at 5 umol/kg, iv administered as bolus injection. The class given is functional, organism-based.
Data set [24] has as its system Rattus norvegicus. Put plainly: Antinociceptive activity in Sprague-Dawley rat chronic constriction model assessed as reduction in Von Frey filament-induced mechanical allodynia in ipsilateral hind paw at 5 umol/kg, iv administered as bolus injection 5 mins post-naloxone coadministration. The class given is functional, organism-based. In outline:
as §2

Data set [25] deals with Rattus norvegicus. Put plainly: Induction of constipation in fasted Sprague-Dawley rat assessed as inhibition of castor oil-induced diarrhea at 16 umol/kg, po administered 5 mins prior to castor-oil challenge measured up to 8 hrs. The class given is organism-based. The conditions noted are these: in vivo. The essentials:
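Drug-naive rats, 200−250 g, fasted ~16 h with water, then 1 h in individual wire-mesh cages without food or water. Oral test item or vehicle; 5 min later 1 mL castor oil by gavage. Diarrhea presence checked hourly to 8 h, scored by fecal boli weight and consistency.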

Data set [26] relates to Rattus norvegicus. Nature of the data set: Effect on gastrointestinal motility in fasted Sprague-Dawley rat assessed as gastrointestinal propulsion of charcoal meal at 16 umol/kg, po administered prior to charcoal meal measured after 1 hr ( Rvb = 66.5 3.8% ). The class given is ADME, organism-based. The conditions noted are these: in vivo. In outline: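 Rats 200−250 g fasted ~16 h (water allowed), n = 8 per group, dosed orally just before gavage of 1 mL aqueous 10% activated charcoal/5% gum Arabic. Killed 1 h later (ip pentobarbital, cervical dislocation); small intestine length pylorus to ileocecal junction and farthest charcoal front measured as % propulsion.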

T1 sequence (P35372 whole entry): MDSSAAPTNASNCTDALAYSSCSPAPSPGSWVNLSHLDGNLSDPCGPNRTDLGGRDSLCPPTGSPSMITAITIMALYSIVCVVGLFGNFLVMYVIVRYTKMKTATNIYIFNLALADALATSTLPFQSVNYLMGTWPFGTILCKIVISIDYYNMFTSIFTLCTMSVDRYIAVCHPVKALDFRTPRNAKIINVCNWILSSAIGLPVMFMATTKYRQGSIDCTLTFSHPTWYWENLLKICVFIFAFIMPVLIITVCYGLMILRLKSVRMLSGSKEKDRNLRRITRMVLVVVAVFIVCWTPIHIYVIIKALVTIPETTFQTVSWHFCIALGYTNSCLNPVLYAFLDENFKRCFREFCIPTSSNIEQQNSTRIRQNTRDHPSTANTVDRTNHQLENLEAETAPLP
Chain of Delta-type opioid receptor (P41143 whole entry): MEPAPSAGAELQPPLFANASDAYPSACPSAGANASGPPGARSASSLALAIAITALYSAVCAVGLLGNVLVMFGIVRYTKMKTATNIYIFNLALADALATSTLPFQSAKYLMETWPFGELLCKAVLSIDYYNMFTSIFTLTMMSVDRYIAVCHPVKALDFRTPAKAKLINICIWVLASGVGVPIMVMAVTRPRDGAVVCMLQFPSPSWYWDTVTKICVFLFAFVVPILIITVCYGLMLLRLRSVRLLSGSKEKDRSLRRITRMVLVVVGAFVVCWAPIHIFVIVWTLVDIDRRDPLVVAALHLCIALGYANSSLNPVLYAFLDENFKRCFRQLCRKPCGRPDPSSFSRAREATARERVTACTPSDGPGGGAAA

As for `CN1CC[C@]23c4c5ccc(O)c4O[C@H]2[C@@H](O)C=C[C@H]3[C@H]1C5` [MORPHINE], the figures for the ED50 in [1] and in data set [2] were 2.6 µmol/kg and 20.7 µmol/kg, respectively. For the same molecule, the result in data set [3], in data set [4] and in data set [5] was Active. Moreover, the result in data set [6] was inactive.
Consider `CC(C)NCC(O)COc1cccc2ccccc12` (configuration not stated) [PROPRANOLOL], for which the Papp at 200 µM in data set [7] was found to be 150 ×10⁻⁶ cm/s.
As for `NC(=O)[C@H](Cc1ccccc1)NC(=O)[C@H](Cc1c[nH]c2ccccc12)NC(=O)[C@@H]1CCCN1C(=O)[C@@H](N)Cc1ccc(O)cc1` [ENDOMORPHIN-1], the Papp at 200 µM in [7] came to 0.11 ×10⁻⁶ cm/s. Also, in data set [8], the Cp entry is “BLD”. In data set [9], the result was inactive.
Molecule `NC(=O)[C@H](Cc1ccccc1)NC(=O)[C@H](Cc1c[nH]c2ccccc12)NC(=O)[C@@H]1CCCN1C(=O)[C@H](Cc1ccc(O)cc1)NC(=O)CCC(=O)N[C@@H]1O[C@H](CO)[C@@H](O[C@@H]2O[C@H](CO)[C@H](O)[C@H](O)[C@H]2O)[C@H](O)[C@H]1O` showed a half-life at 1 mg/ml in data set [10] of 57.3 min. The Papp at 200 µM in [7] was 76 ×10⁻⁶ cm/s. The permeability result is “impermeable” in data set [11], “impermeable” in [12] and “permeable” in data set [13]. For the same molecule, the values for the Ki in [14] and in data set [15] were 14.9 nM and 4750 nM, respectively. Moreover, the Ratio Ki in data set [16] is 319; in data set [17], 105. The IC50 in data set [18] amounted to 590 nM. Also, the result in [19], in data set [20], in [21] and in [22] was Active. Moreover, the ED50 in data set [1] worked out at 8.3 µmol/kg; in data set [2], 19.6 µmol/kg. The Activity entry is “Dose-dependent effect” in data set [2], “Non-toxic” in data set [25] and 58.5% in [26]. For the same molecule, the outcome in [23], in data set [5] and in data set [24] was inactive.
